Screens (PubChem BioAssay)
This is a sample that favours compounds with a hit; in the whole collection about 1.6% have one here.
NR2E3 ag-1: agonists of human nuclear receptor NR2E3; 320,000 compounds, 0.12% hits; GST-NR2E3/biotin-RetCOR TR-FRET, 1536-well; inhibition of corepressor binding, % at 4.78 µM; Q9Y5X4;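 active = percent inhibition above the cutoff of mean plus 3 SD of all tested compounds, set per screening campaign, cut at about 20% in these data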;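 note: 0% = DMSO wells and 100% = biotin wells as full block of FRET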
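Material: NR2E3–RetCOR corepressor complex / Amount: 1.35 nM GST-NR2E3 / Medium: Tris pH 7.5 / Compound: single nominal compound dose of 4.8 µM / Incubation: 5 h at 4 °C / Technique: TR-FRET, Eu(K)-anti-GST donor, streptavidin-D2 acceptor, ex 340, em 617/671 nm / Read-out basis: percent loss of FRET ratio relative to control wells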
PG9 Ab binder: binds the HIV-1 gp120 antibody PG9 | 360,000 compounds, 0.43% hits | TR-FRET gp120-PG9 antibody binding | inhibition, % at 6.7 µM | AID 624416; in the data active = inhibition above about 8.5%
VLA-4 inh: inhibition in a human VLA-4 binding assay | P13612 | VLA-4 expressing cells, ligand binding flow cytometry | inhibition, % (about 7 µM as worked out from the volumes in the protocol) | 330,000 compounds, 0.2% hits; in the data active = inhibition above about 50%
Rev-erbA mod: Rev-erb alpha (human) modulation; P20393; Rev-erbα–FITC-DNA binding, fluorescence polarization, 90 min; activity, % at 10 µM; 370,000 compounds, 0.79% hits; AID 1259318;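 active = activity above about 14%, limit read from the data; passing the limit was not always enough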;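 note: 0% = DMSO wells with 35 nM protein and 100% = DMSO wells with 750 nM protein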
NR2E3 ag-2: activates human NR2E3 receptor; inhibition of corepressor binding, % at 3.98 µM; CHO-S Gal4-NCOR/VP16-NR2E3 two-hybrid, luciferase; AID 602229; 360,000 compounds, 0.35% hits;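 active = inhibition above the mean of all tested compounds plus 3 SD, cut at about 70% in these data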;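 note: 0% = DMSO with NR2E3 transfected cells and 100% = cells lacking NR2E3 construct; higher means lower luciferase signal from less NR2E3 corepressor binding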
VLA-4 allo CP: confirmation of allosteric modulators of human VLA-4 integrin | shares compounds with VLA-4 inh | U937 cells, HUTS-21 LIBS mAb binding, flow cytometry; LDV ligand present at threefold Kd | inhibition, % at 6.7 µM | 1,300 compounds, 2% hits | AID 2813; in the data active = inhibition above about 40%;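 note: 0% = ligand without compound and 100% = no ligand background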
Starred values were filed as active, the others as inactive; / = no result shown; ! = not confirmed by another sample.

SMILES	NR2E3 ag-1	PG9 Ab binder	VLA-4 inh	Rev-erbA mod	NR2E3 ag-2	VLA-4 allo CP
COc1ccc(-n2cnc3cc(C(=O)NCCN4CCOCC4)ccc32)cc1	2	-1	43	3	2	-7
CCC(Cc1ccccc1)NC(=O)c1ccc2nc(N3CCOCC3)sc2c1 (centres undefined)	5	-1	10	0	-17	3
Cc1ccc(C)c(N2CCN(C(=O)c3ccc4nc(N5CCOCC5)sc4c3)CC2)c1	5	0	4	2	-1	-1
C[C@H]1CN(S(=O)C(C)(C)C)[C@H](CCO)/C1=C\c1ccccc1 (some centres undefined)	/	0	/	-1	7	/
COc1ccc([C@@H]2CC(=O)[C@@H]3CN(S(=O)(=O)c4ccc(Cl)cc4)[C@H](c4ccc(C)cc4)C[C@@H]3N2S(=O)(=O)c2ccccc2)cc1	/	-1	/	-1	3	/
COc1ccc(NC(=O)CCN2C(=O)c3cccc([N+](=O)[O-])c3C2=O)cc1	7	-2	51*	2	2	-4
Clc1ccc(CSc2nncn2-c2ccccn2)cc1	-4	0	60*	3	3	2
Cc1ccc(NC(=O)c2cc(N3C(=O)C=CC3=O)ccc2N2CCOCC2)cc1Cl	-1	0	83*	4	-30	52*
C/C(CC(=O)Nc1cccc2c1CCCC2)=N\NC(=O)c1cccc2ccccc12	-2	0	43	-3	-54	2
Cn1c(=O)c2c(SCC(=O)NCc3ccco3)nc(-c3ccccc3Cl)nc2n(C)c1=O	0	-1	-2	-3	-30	/
Cc1ccc(CN2CCC(n3nccc3NC(=O)CCOc3ccccc3)CC2)cc1C	-3	-1	106*	3	-14	2
COc1cc(OC)cc(C(=O)NC(C(=O)N2CCc3ccccc3C2)C(C)C)c1 (centres undefined)	-2	-2	50*	-1	-27	5
CC1CCC(NC(=O)Cn2c(=O)oc3ccccc32)CC1 (centres undefined)	-1	1	-15	-7	-49	0
CN(C)c1ccc(CNS(=O)(=O)c2ccc3c(c2)C(C)(C)C(=O)N3C)cc1	5	-2	52*	-4	-28	-1
COc1ccc(Br)cc1S(=O)(=O)n1c([N+](=O)[O-])cnc1C	-1	0	45	-4	-18	-13
COc1c(O)cc2c(c1O)[C@H]1O[C@H](CO)[C@@H](O)[C@H](O)[C@@H]1OC2=O	/	/	/	-4	/	/
COc1cc(-n2c(C)nc3cc(C(=O)N4CC(C)CC(C)C4)ccc32)cc(OC)c1OC (centres undefined)	/	/	/	-1	/	/
COc1ccc(CNC(=O)C2CCN(S(C)(=O)=O)CC2)c(OC)c1	3	0	53*	-7	12	1
Cc1cccc(N(C)S(=O)(=O)c2ccc3[nH]cc(C(=O)N4CCOCC4)c(=O)c3c2)c1	4	4	14	-1	-10	/
CCCn1c(SCC(=O)NC)nc2sc3c(c2c1=O)CCC3	0	-1	57*	-4	-34	5
CC(C)c1ccc(NC(=O)C(c2ccccc2)N2CC(=O)Nc3ccccc32)cc1 (centres undefined)	1	-1	72*	0	-7	3
COC(=O)N/N=C/c1sc(N2CCCCC2)nc1-c1cccs1	-2	-4	2	-1	-19	/
COc1ccc(CC(=O)NNC(=O)CSc2ccc(C)cc2)cc1	0	0	53*	1	-27	4
O=C(c1cc(-c2cccs2)nc2ccccc12)N1CCN(S(=O)(=O)c2cccc(F)c2)CC1	0	1	91*	-5	-11	0
Fc1ccccc1-c1n[nH]c(=S)n1N=Cc1ccc(OCc2ccccc2)cc1	/	/	/	-7	/	/
CCCCN(CCCNC(=O)c1ccc2nc(N3CCOCC3)sc2c1)Cc1ccccc1	-1	0	-112	1	-14	10
CCN(C[C@H]1N[C@@](Cc2ccccc2)(C(=O)OC)[C@H]2C(=O)N(Cc3ccccc3)C(=O)[C@@H]12)C(=O)c1ccc(F)cc1	/	-1	5	3	-55	2
Cc1[nH]c2ccccc2c1/C=N/NC(=O)c1ccccc1	2	-4	45	4	-69	-7
O=C1CCc2ccc(NC(=O)C3CC3)cc2N1	-1	-1	55*	-1	-20	-9
Cc1cc(-c2nnc(SCC(=O)Nc3ccc(F)cc3F)n2N)n[nH]1	2	1	50*	1	-6	8
